In ChEMBL document CHEMBL1157714, “Synthesis, anti-HIV and anti-oxidant activities of caffeoyl 5,6-anhydroquinic acid derivatives” (Bioorg Med Chem, 2010):
Values after ≈ are worked out from the molar mass of the structure shown.

Tests used:
[1] = test system: Radical scavenging activity; assay: Antioxidant activity assessed as DPPH radical scavenging activity; type: functional
Procedure, shortened: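 Each well held 10 µl compound in DMSO plus 190 µl of 0.1 mM DPPH in ethanol. After 20 min at rt, absorbance was read at 540 nm. Effective rate % was computed, each compound was tested at 4 concentrations, and EC50 was derived from a plot of effective rate % against concentration.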

[2] = test system: MT4; assay: Cytotoxicity against human MT4 cells after 5 days; type: cell-based; settings: mt4, 120 h
Procedure, shortened: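 Over a 5-day culture in RPMI-1640 with graded compound concentrations, MT-4 cell growth was checked by optical microscopy. The cytotoxic concentration (CC) was the concentration that reduced MT-4 viability.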

[3] = test system: Human immunodeficiency virus 1; assay: Antiviral activity against HIV1 3B infected in human MT4 cells after 5 days; type: functional
Procedure, shortened: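 MT-4 cells were infected 1 h with HIV-1 (HTLV-IIIB) at TCID50 0.001/cell, resuspended at 1 × 10⁵ cells/ml in RPMI-1640, and cultured 5 days with graded compound concentrations. Infected and uninfected controls had no compound. On day 5, the concentration fully preventing the virus-induced cytopathic effect was read by optical microscopy.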

[4] = Antioxidant activity assessed as SOD-like activity by WST1 assay; type: functional
Procedure, shortened: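 SOD Assay Kit-WST in 96-well plates. Compound in DMSO was mixed with WST working solution, and the reaction was started with xanthine oxidase. After 20 min at 37 °C, absorbance was read at 450 nm. Inhibition % was corrected with three blanks (DMSO, no enzyme, DMSO plus buffer). Four concentrations were tested, and IC50 was taken from the inhibition-concentration plot.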

| SMILES | EC50 [1] [µg/mL] | CC100 [2] [µg/mL] | IC100 [3] [µg/mL] | IC50 [4] [µg/mL] |
| --- | --- | --- | --- | --- |
| CC(=O)Oc1ccc(/C=C/C(=O)O[C@@H]2C=C[C@@]3(C[C@H]2OC(=O)/C=C/c2ccc(OC(C)=O)c(OC(C)=O)c2)OC(C)(C)OC3=O)cc1OC(C)=O | > 50 | > 6.25 | – | 6.3 (≈ 8.92 µM) |
| CC[C@H]1OC(=O)[C@]2(C[C@@H](O)[C@H](O)[C@H](OC(=O)/C=C/c3ccc(O)c(O)c3)C2)O1 | 20 (≈ 50.7 µM) | > 12.5 | – | 1.1 (≈ 2.79 µM) |
| CC(=O)Oc1ccc(/C=C/C(=O)O[C@@H]2C[C@]3(C=C[C@H]2O)OC(C)(C)OC3=O)cc1OC(C)=O | > 50 | > 100 | 50 | 1.8 (≈ 3.91 µM) |
| CC(=O)Oc1ccc(/C=C/C(=O)O[C@@H]2C=C[C@@]3(C[C@H]2O)OC(C)(C)OC3=O)cc1OC(C)=O | > 50 | – | – | 2.9 (≈ 6.3 µM) |
| O=C(/C=C/c1ccc(O)c(O)c1)O[C@@H]1C=C[C@@](O)(C(=O)O)C[C@H]1OC(=O)/C=C/c1ccc(O)c(O)c1 | 11 (≈ 22.1 µM) | > 25 | 6.25 | 1.9 (≈ 3.81 µM) |
| O=C(/C=C/c1ccc(O)c(O)c1)O[C@@H]1C[C@](O)(C(=O)O)C=C[C@H]1O | 16 (≈ 47.6 µM) | > 25 | – | 0.5 (≈ 1.49 µM) |
| CCCCC1(CCCC)OC(=O)[C@]2(C[C@@H](O)[C@H](O)[C@H](OC(=O)/C=C/c3ccc(O)c(O)c3)C2)O1 | 22 (≈ 46 µM) | > 25 | – | 2 (≈ 4.18 µM) |
| CCCCCC1(CCCCC)OC(=O)[C@]2(C[C@@H](O)[C@H](O)[C@H](OC(=O)/C=C/c3ccc(O)c(O)c3)C2)O1 | 28 (≈ 55.3 µM) | > 12.5 | – | 2.9 (≈ 5.72 µM) |
| O=C(/C=C/c1ccc(O)c(O)c1)O[C@@H]1C=C[C@@](O)(C(=O)O)C[C@H]1O | 15 (≈ 44.6 µM) | > 25 | – | 0.7 (≈ 2.08 µM) |
| CC1(C)O[C@H]2[C@H](O)C[C@@]3(C[C@H]2O1)OC(C)(C)OC3=O [QUINIC ACID BISACETONIDE] | > 50 | > 100 | – | > 100 |

Now from value to compound, other results behind:

| EC50 [1] [µg/mL] | SMILES | CC100 [2] [µg/mL] | IC100 [3] [µg/mL] | IC50 [4] [µg/mL] |
| --- | --- | --- | --- | --- |
| 16 (≈ 31 µM) | O=C(/C=C/c1ccc(O)c(O)c1)O[C@@H]1C[C@](O)(C(=O)O)C[C@@H](OC(=O)/C=C/c2ccc(O)c(O)c2)[C@H]1O | > 50 | 12.5 | 2.3 (≈ 4.45 µM) |
| 17 (≈ 48 µM) | O=C(/C=C/c1ccc(O)c(O)c1)O[C@@H]1C[C@@](O)(C(=O)O)C[C@@H](O)[C@@H]1O | – | – | 1.5 (≈ 4.23 µM) |
| 20 (≈ 53.1 µM) | CC1(C)OC(=O)[C@@]2(C=C[C@@H](O)[C@H](OC(=O)/C=C/c3ccc(O)c(O)c3)C2)O1 | > 100 | 50 | 1.5 (≈ 3.99 µM) |
| 18 (≈ 47.8 µM) | CC1(C)OC(=O)[C@@]2(C=C[C@@H](OC(=O)/C=C/c3ccc(O)c(O)c3)[C@H](O)C2)O1 | > 100 | 50 | 1.3 (≈ 3.45 µM) |
| 19 (≈ 48.2 µM) | CC[C@@H]1OC(=O)[C@]2(C[C@@H](O)[C@H](O)[C@H](OC(=O)/C=C/c3ccc(O)c(O)c3)C2)O1 | > 12.5 | – | 1 (≈ 2.54 µM) |
| 8 (≈ 20.3 µM) | CC1(C)OC(=O)[C@]2(C[C@@H](O)[C@H](O)[C@H](OC(=O)/C=C/c3ccc(O)c(O)c3)C2)O1 | > 50 | 25 | 1.6 (≈ 4.06 µM) |
| 20 (≈ 54.3 µM) | COC(=O)[C@@]1(O)C[C@@H](O)[C@H](O)[C@H](OC(=O)/C=C/c2ccc(O)c(O)c2)C1 | > 25 | – | 1.4 (≈ 3.8 µM) |
| > 50 | CC1(C)OC(=O)[C@@]2(C=C[C@@H](O)[C@H](O)C2)O1 | > 100 | – | > 100 |
| 20 (≈ 37.1 µM) | CC1(C)OC(=O)[C@@]2(C=C[C@@H](OC(=O)/C=C/c3ccc(O)c(O)c3)[C@H](OC(=O)/C=C/c3ccc(O)c(O)c3)C2)O1 | > 25 | – | 2 (≈ 3.71 µM) |
| 29 (≈ 68.7 µM) | CCC1(CC)OC(=O)[C@]2(C[C@@H](O)[C@H](O)[C@H](OC(=O)/C=C/c3ccc(O)c(O)c3)C2)O1 | > 25 | – | 2 (≈ 4.73 µM) |
| 30 (≈ 66.6 µM) | CCCC1(CCC)OC(=O)[C@]2(C[C@@H](O)[C@H](O)[C@H](OC(=O)/C=C/c3ccc(O)c(O)c3)C2)O1 | > 25 | – | 2 (≈ 4.44 µM) |
| > 50 | CC1(C)O[C@H]2C=C[C@@]3(C[C@H]2O1)OC(C)(C)OC3=O | > 100 | – | 90 (≈ 354 µM) |
